Source: ChEMBL document CHEMBL1129452, “Phenethylthiazolylthiourea (PETT) compounds as a new class of HIV-1 reverse transcriptase inhibitors. 2. Synthesis and further structure-activity relationship studies of PETT analogs” (J Med Chem, 1996)

Columns and labels:
MT4 [1] = assay: Tested for the inhibition of wild type HIV-1 (IIIB) replication in MT-4 cells; assay type: functional; details: Homo sapiens, read-out: ED50 (the source's name)
Outline: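 MT-4 human T cells in RPMI 1640 with 10% fetal calf serum, penicillin and streptomycin, seeded at 2 × 10⁴ cells/well and infected with 10-20 TCID₅₀ HIV-1 IIIB per well. Compounds were added over a concentration range and cultures kept at 37 °C in CO₂. Viability was read by XTT at day 5 or 6, and activity was taken as reduction of viral cytopathic effect.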

[2] = biological target: T1, Human immunodeficiency virus type 1 reverse transcriptase (Human immunodeficiency virus 1, UniProt Q72547); assay: Tested for the inhibition of wild type HIV-1 (IIIB) RT
MT4 [3] = assay: Inhibition of HIV-1(IIIB) variants (Ile100/Asn103) in HIV-1 MT-4 cells; assay type: functional; details: Homo sapiens, read-out: ED50 (the source's name)
Outline: (§1)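 MT-4 cells (human T cell line) in RPMI 1640 with 10% fetal calf serum, penicillin and streptomycin, seeded at 2 × 10⁴ cells/well. Infected with 10-20 TCID₅₀ of mutant HIV-1 IIIB per well, with the compound added at different concentrations. Incubated at 37 °C in CO₂. Cell viability read by XTT dye at day 5 or 6. Activity taken as the reduction in viral cytopathic effect, given as ED₅₀. Mutants were raised by passage in stepwise increasing concentrations of non-nucleoside RT inhibitors.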

MT4 [4] = assay: Inhibition of mutant type (Ile100) HIV-1 (IIIB) replication in MT-4 cells; assay type: functional; details: Homo sapiens, read-out: ED50 (the source's name); outline: as §1
MT4 [5] = assay: Inhibition of HIV-1(IIIB) variants (Ile100/Cys 181) in HIV-1 MT-4 cells; assay type: functional; details: Homo sapiens, read-out: ED50 (the source's name); outline: as §1
MT4 [6] = assay: Inhibition of mutant type (Cys181) HIV-1 (IIIB) replication in MT-4 cells; assay type: functional; details: Homo sapiens, read-out: ED50 (the source's name); outline: as §1
[7] = biological target: T1, Human immunodeficiency virus type 1 reverse transcriptase; assay: Tested for the inhibition of mutant type (Cys181) HIV-1 (IIIB) RT
[8] = biological target: T1, Human immunodeficiency virus type 1 reverse transcriptase; assay: Tested for the inhibition of mutant type (Ile100) HIV-1 (IIIB) RT
MT4 [9] = assay: Inhibition of HIV-1(IIIB) variants (Ile100/Cys181) in HIV-1 MT-4 cells; assay type: functional; details: Homo sapiens, read-out: ED50 (the source's name); outline: as §1
MT4 [10] = assay: Inhibition of HIV-1(IIIB) variants (Ile100/Cys181 in HIV-1 MT-4 cells; assay type: functional; details: Homo sapiens, read-out: ED50 (the source's name); outline: as §1

In the case of N#Cc1ccc(F)c(CC/N=C(\S)Nc2ccc(Cl)cn2)c1F, the EC50 (MT4 [1]) is reported as 6 nM, the IC50 [2] is reported as 9 nM and the EC50 (MT4 [3]) is reported as over 10000 nM. It also gave an EC50 (MT4 [4]) of 800 nM, an EC50 (MT4 [5]) of over 10000 nM and an EC50 (MT4 [6]) of 50 nM. For the same molecule, the IC50 [7] was 90 nM and the IC50 [8] was 400 nM.

CCOc1ccc(OC)c(CCNC(=S)Nc2ccc(Cl)cn2)c1F gave an EC50 (MT4 [1]) of 5 nM, an IC50 [2] of 5 nM and an EC50 (MT4 [3]) of over 10000 nM. It also gave an EC50 (MT4 [9]) of over 10000 nM, an EC50 (MT4 [4]) of 90 nM and an EC50 (MT4 [6]) of 9 nM. For the same molecule, the IC50 [7] was 34 nM and the IC50 [8] was 160 nM.

For O=C1c2ccccc2C(=O)N1CCNC(=S)Nc1ccc(Cl)cn1, the EC50 (MT4 [1]) was 5 nM, the IC50 [2] was 1 nM and the EC50 (MT4 [3]) was over 10000 nM. For the same molecule, the EC50 (MT4 [10]) was 15000 nM, the EC50 (MT4 [4]) was 200 nM and the EC50 (MT4 [6]) was 40 nM. It also gave an IC50 [7] of 130 nM and an IC50 [8] of 280 nM.

In the case of CCOc1ccc(F)c(CC/N=C(\S)Nc2ccc(Br)cn2)c1C#N, the EC50 (MT4 [1]) is reported as 4 nM, the IC50 [2] is reported as 2 nM and the EC50 (MT4 [3]) is reported as over 10000 nM. The EC50 (MT4 [9]) was 3000 nM, the EC50 (MT4 [4]) was 40 nM and the EC50 (MT4 [6]) was 5 nM. It also gave an IC50 [7] of 210 nM and an IC50 [8] of 140 nM.

CCOc1ccc(F)c(CCNC(=S)Nc2ccc(Br)cn2)c1F gave an EC50 (MT4 [1]) of 6 nM, an IC50 [2] of 4 nM and an EC50 (MT4 [3]) of over 10000 nM. It also gave an EC50 (MT4 [9]) of 1200 nM, an EC50 (MT4 [4]) of 100 nM and an EC50 (MT4 [6]) of 6 nM. The IC50 [7] was 20 nM and the IC50 [8] was 170 nM.

In the case of COc1ccc(F)c(CC/N=C(\S)Nc2ccc(Br)cn2)c1C#N, the EC50 (MT4 [1]) is reported as 3 nM, the IC50 [2] is reported as 1 nM and the EC50 (MT4 [3]) is reported as over 10000 nM. The EC50 (MT4 [9]) was over 10000 nM, the EC50 (MT4 [4]) was 250 nM and the EC50 (MT4 [6]) was 40 nM. The IC50 [7] was 50 nM and the IC50 [8] was 50 nM.

COc1ccc(F)c(F)c1CCNC(=S)Nc1ccc(Br)cn1 gave an EC50 (MT4 [1]) of 7 nM, an IC50 [2] of 3 nM and an EC50 (MT4 [3]) of over 10000 nM. The EC50 (MT4 [10]) was over 10000 nM, the EC50 (MT4 [4]) was 600 nM and the EC50 (MT4 [6]) was 40 nM. For the same molecule, the IC50 [7] was 4 nM and the IC50 [8] was 50 nM.

For CN(C)c1ccc(CC/N=C(\S)Nc2ccc(Br)cn2)c(F)c1C#N, the EC50 (MT4 [1]) was 13 nM, the IC50 [2] was 8 nM and the EC50 (MT4 [3]) was 5500 nM. It also gave an EC50 (MT4 [10]) of 7500 nM, an EC50 (MT4 [4]) of 150 nM and an EC50 (MT4 [6]) of 20 nM. The IC50 [7] was 110 nM and the IC50 [8] was 210 nM.
